Assay results from ChEMBL document CHEMBL3407339, “A novel series of thiazolyl-pyrazoline derivatives: synthesis and evaluation of antifungal activity, cytotoxicity and genotoxicity” (Eur J Med Chem, 2015).
In brackets after ≈: the same amount, converted by molar mass.

Tests used:
[1] = tested on: Nakaseomyces glabratus; test: Antifungal activity against Candida glabrata clinical isolate after 48 hrs by broth microdilution assay; format: functional
Method in brief: (§1)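 Broth microdilution of DMSO stocks serially diluted in sterile water (4 to 0.0039 mg/mL). Yeasts grown on SDA at 37 °C for 24 h, suspended in double-strength PDB at 10⁵ spores/mL. Incubated at 37 °C for 48 h, then sprayed with 0.5% aqueous TTC. MIC = lowest concentration inhibiting visible growth. Ketoconazole reference.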

[2] = tested on: Candida albicans; test: Antifungal activity against Candida albicans ATCC 90028 after 48 hrs by broth microdilution assay; format: functional; conditions: ATCC 90028, 48 h; method in brief: as §1
[3] = tested on: Candida tropicalis; test: Antifungal activity against Candida tropicalis NRLL Y 12968 after 48 hrs by broth microdilution assay; format: functional; conditions: NRLL Y 12968, 48 h; method in brief: as §1
[4] = tested on: Pichia kudriavzevii; test: Antifungal activity against Candida krusei NRLL Y 7179 after 48 hrs by broth microdilution assay; format: functional; conditions: NRLL Y 7179, 48 h; method in brief: as §1
[5] = tested on: [Candida] zeylanoides; test: Antifungal activity against Candida zeylanoides NRLL Y 1774 after 48 hrs by broth microdilution assay; format: functional; conditions: Dujonia zeylanoides, NRLL Y 1774, 48 h; method in brief: as §1
[6] = tested on: Candida parapsilosis; test: Antifungal activity against Candida parapsilosis NRLL Y 12696 after 48 hrs by broth microdilution assay; format: functional; conditions: Lodderomyces parapsilosis, NRLL Y 12696, 48 h; method in brief: as §1
[7] = tested on: Aspergillus flavus; test: Antifungal activity against Aspergillus flavus NRRL 980 after 72 hrs by broth microdilution assay; format: functional; conditions: NRRL 980, 72 h
Method in brief: (§2)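 Compounds dissolved in DMSO, diluted in sterile distilled water from 4 to 0.0039 mg/mL. Molds grown on PDA at 25 °C for 5 days, suspended in double-strength PDB at 10⁵ spores/mL. Incubated at 25 °C for 72 h; mycelial growth read under stereo microscope. MIC = lowest concentration inhibiting visible growth. Ketoconazole reference.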

[8] = tested on: Aspergillus niger; test: Antifungal activity against Aspergillus niger ATCC 1094 after 72 hrs by broth microdilution assay; format: functional; conditions: ATCC 1094, 72 h; method in brief: as §2
[9] = tested on: Aspergillus parasiticus; test: Antifungal activity against Aspergillus parasiticus NRRL 465 after 72 hrs by broth microdilution assay; format: functional; conditions: NRRL 465, 72 h; method in brief: as §2
[10] = tested on: Fusarium solani; test: Antifungal activity against Fusarium solani NRRL 13414 after 72 hrs by broth microdilution assay; format: functional; conditions: NRRL 13414, 72 h; method in brief: as §2
[11] = tested on: Salmonella typhimurium; test: Mutagenicity in Salmonella typhimurium TA98 at 0.156 mg/ml after 48 hrs by AMES MPF assay in presence of Sprague-Dawley rat liver microsomal S9 fraction relative to baseline; format: toxicity, organism-based; conditions: salmonella enterica subsp. enterica serovar typhimurium
Method in brief: (§3)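 Ames MPF fluctuation test with TA98/TA100. Overnight cultures (37 °C, 14–16 h) mixed with exposure medium; ±Aroclor-1254-induced rat liver S9 (final 4.5% v/v). Compounds in DMSO, 0.156–5 mg/mL. 90 min exposure at 37 °C, then indicator medium; 48 wells per concentration, 48 h at 37 °C, in triplicate. Yellow wells counted; fold induction over baseline (mean + 1 SD of zero-dose control).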

[12] = tested on: Salmonella typhimurium; test: Mutagenicity in Salmonella typhimurium TA98 at 0.3125 mg/ml after 48 hrs by AMES MPF assay in presence of Sprague-Dawley rat liver microsomal S9 fraction relative to baseline; format: toxicity, organism-based; conditions: salmonella enterica subsp. enterica serovar typhimurium; method in brief: as §3
[13] = tested on: Salmonella typhimurium; test: Mutagenicity in Salmonella typhimurium TA98 at 0.625 mg/ml after 48 hrs by AMES MPF assay in presence of Sprague-Dawley rat liver microsomal S9 fraction relative to baseline; format: toxicity, organism-based; conditions: salmonella enterica subsp. enterica serovar typhimurium; method in brief: as §3
[14] = tested on: Salmonella typhimurium; test: Mutagenicity in Salmonella typhimurium TA98 at 1.25 mg/ml after 48 hrs by AMES MPF assay in presence of Sprague-Dawley rat liver microsomal S9 fraction relative to baseline; format: toxicity, organism-based; conditions: salmonella enterica subsp. enterica serovar typhimurium; method in brief: as §3
[15] = tested on: Salmonella typhimurium; test: Mutagenicity in Salmonella typhimurium TA98 at 2.5 mg/ml after 48 hrs by AMES MPF assay in presence of Sprague-Dawley rat liver microsomal S9 fraction relative to baseline; format: toxicity, organism-based; conditions: salmonella enterica subsp. enterica serovar typhimurium; method in brief: as §3
[16] = tested on: Salmonella typhimurium; test: Mutagenicity in Salmonella typhimurium TA98 at 5 mg/ml after 48 hrs by AMES MPF assay in presence of Sprague-Dawley rat liver microsomal S9 fraction relative to baseline; format: toxicity, organism-based; conditions: salmonella enterica subsp. enterica serovar typhimurium; method in brief: as §3
[17] = tested on: Salmonella typhimurium; test: Mutagenicity in Salmonella typhimurium TA98 at 0.156 mg/ml after 48 hrs by AMES MPF assay in absence of Sprague-Dawley rat liver microsomal S9 fraction relative to baseline; format: toxicity, organism-based; conditions: salmonella enterica subsp. enterica serovar typhimurium; method in brief: as §3
[18] = tested on: Salmonella typhimurium; test: Mutagenicity in Salmonella typhimurium TA98 at 0.3125 mg/ml after 48 hrs by AMES MPF assay in absence of Sprague-Dawley rat liver microsomal S9 fraction relative to baseline; format: toxicity, organism-based; conditions: salmonella enterica subsp. enterica serovar typhimurium; method in brief: as §3
[19] = tested on: Salmonella typhimurium; test: Mutagenicity in Salmonella typhimurium TA98 at 0.625 mg/ml after 48 hrs by AMES MPF assay in absence of Sprague-Dawley rat liver microsomal S9 fraction relative to baseline; format: toxicity, organism-based; conditions: salmonella enterica subsp. enterica serovar typhimurium; method in brief: as §3
[20] = tested on: Salmonella typhimurium; test: Mutagenicity in Salmonella typhimurium TA98 at 1.25 mg/ml after 48 hrs by AMES MPF assay in absence of Sprague-Dawley rat liver microsomal S9 fraction relative to baseline; format: toxicity, organism-based; conditions: salmonella enterica subsp. enterica serovar typhimurium; method in brief: as §3
[21] = tested on: Salmonella typhimurium; test: Mutagenicity in Salmonella typhimurium TA98 at 2.5 mg/ml after 48 hrs by AMES MPF assay in absence of Sprague-Dawley rat liver microsomal S9 fraction relative to baseline; format: toxicity, organism-based; conditions: salmonella enterica subsp. enterica serovar typhimurium; method in brief: as §3
[22] = tested on: Salmonella typhimurium; test: Mutagenicity in Salmonella typhimurium TA98 at 5 mg/ml after 48 hrs by AMES MPF assay in absence of Sprague-Dawley rat liver microsomal S9 fraction relative to baseline; format: toxicity, organism-based; conditions: salmonella enterica subsp. enterica serovar typhimurium; method in brief: as §3
[23] = tested on: Salmonella typhimurium; test: Mutagenicity in Salmonella typhimurium TA100 at 0.156 mg/ml after 48 hrs by AMES MPF assay in presence of Sprague-Dawley rat liver microsomal S9 fraction relative to baseline; format: toxicity, organism-based; conditions: salmonella enterica subsp. enterica serovar typhimurium; method in brief: as §3
[24] = tested on: Salmonella typhimurium; test: Mutagenicity in Salmonella typhimurium TA100 at 0.3125 mg/ml after 48 hrs by AMES MPF assay in presence of Sprague-Dawley rat liver microsomal S9 fraction relative to baseline; format: toxicity, organism-based; conditions: salmonella enterica subsp. enterica serovar typhimurium; method in brief: as §3
[25] = tested on: Salmonella typhimurium; test: Mutagenicity in Salmonella typhimurium TA100 at 0.625 mg/ml after 48 hrs by AMES MPF assay in presence of Sprague-Dawley rat liver microsomal S9 fraction relative to baseline; format: toxicity, organism-based; conditions: salmonella enterica subsp. enterica serovar typhimurium; method in brief: as §3
[26] = tested on: Salmonella typhimurium; test: Mutagenicity in Salmonella typhimurium TA100 at 1.25 mg/ml after 48 hrs by AMES MPF assay in presence of Sprague-Dawley rat liver microsomal S9 fraction relative to baseline; format: toxicity, organism-based; conditions: salmonella enterica subsp. enterica serovar typhimurium; method in brief: as §3
[27] = tested on: Salmonella typhimurium; test: Mutagenicity in Salmonella typhimurium TA100 at 2.5 mg/ml after 48 hrs by AMES MPF assay in presence of Sprague-Dawley rat liver microsomal S9 fraction relative to baseline; format: toxicity, organism-based; conditions: salmonella enterica subsp. enterica serovar typhimurium; method in brief: as §3
[28] = tested on: Salmonella typhimurium; test: Mutagenicity in Salmonella typhimurium TA100 at 5 mg/ml after 48 hrs by AMES MPF assay in presence of Sprague-Dawley rat liver microsomal S9 fraction relative to baseline; format: toxicity, organism-based; conditions: salmonella enterica subsp. enterica serovar typhimurium; method in brief: as §3
[29] = tested on: Salmonella typhimurium; test: Mutagenicity in Salmonella typhimurium TA100 at 0.156 mg/ml after 48 hrs by AMES MPF assay in absence of Sprague-Dawley rat liver microsomal S9 fraction relative to baseline; format: toxicity, organism-based; conditions: salmonella enterica subsp. enterica serovar typhimurium; method in brief: as §3
[30] = tested on: Salmonella typhimurium; test: Mutagenicity in Salmonella typhimurium TA100 at 0.3125 mg/ml after 48 hrs by AMES MPF assay in absence of Sprague-Dawley rat liver microsomal S9 fraction relative to baseline; format: toxicity, organism-based; conditions: salmonella enterica subsp. enterica serovar typhimurium; method in brief: as §3
[31] = tested on: Salmonella typhimurium; test: Mutagenicity in Salmonella typhimurium TA100 at 0.625 mg/ml after 48 hrs by AMES MPF assay in absence of Sprague-Dawley rat liver microsomal S9 fraction relative to baseline; format: toxicity, organism-based; conditions: salmonella enterica subsp. enterica serovar typhimurium; method in brief: as §3
[32] = tested on: Salmonella typhimurium; test: Mutagenicity in Salmonella typhimurium TA100 at 1.25 mg/ml after 48 hrs by AMES MPF assay in absence of Sprague-Dawley rat liver microsomal S9 fraction relative to baseline; format: toxicity, organism-based; conditions: salmonella enterica subsp. enterica serovar typhimurium; method in brief: as §3
[33] = tested on: Salmonella typhimurium; test: Mutagenicity in Salmonella typhimurium TA100 at 2.5 mg/ml after 48 hrs by AMES MPF assay in absence of Sprague-Dawley rat liver microsomal S9 fraction relative to baseline; format: toxicity, organism-based; conditions: salmonella enterica subsp. enterica serovar typhimurium; method in brief: as §3
[34] = tested on: Salmonella typhimurium; test: Mutagenicity in Salmonella typhimurium TA100 at 5 mg/ml after 48 hrs by AMES MPF assay in absence of Sprague-Dawley rat liver microsomal S9 fraction relative to baseline; format: toxicity, organism-based; conditions: salmonella enterica subsp. enterica serovar typhimurium; method in brief: as §3
[35] = tested on: A549; test: Antiproliferative activity against human A549 cells after 24 hrs by XTT assay; format: functional, cell-based; conditions: A549, 24 h
Method in brief: (§4)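 A549 cells in RPMI and NIH/3T3 cells in DMEM, each with fetal calf serum, antibiotics and 7.5% NaHCO₃, at 37 °C, 5% CO₂. Seeded at 20,000 cells/well, 24 h, then compounds added in medium at 500–3.9 doses (final DMSO <0.1%) for 24 h. XTT read after 3 h at 480 nm (ref 680 nm). IC₅₀ by non-linear regression; triplicates; cisplatin control.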

[36] = Cytotoxicity against mouse NIH/3T3 cells after 24 hrs by XTT assay; format: cell-based; conditions: NIH3T3, 24 h; method in brief: as §4

For Fc1ccc(C2CC(c3ccc(Cl)s3)=NN2c2nc(-c3ccc(Cl)cc3)cs2)cc1 (stereo unspecified), the MIC [1] was 125 µg/mL (≈ 263 µM), the MIC [2] was 250 µg/mL (≈ 527 µM) and the MIC [3] was 250 µg/mL (≈ 527 µM). For the same molecule, the MIC [4] was 250 µg/mL (≈ 527 µM), the MIC [5] was 250 µg/mL (≈ 527 µM) and the MIC [6] was 250 µg/mL (≈ 527 µM). The MIC [7] was 125 µg/mL (≈ 263 µM), the MIC [8] was 250 µg/mL (≈ 527 µM) and the MIC [9] was 250 µg/mL (≈ 527 µM). The MIC [10] was 250 µg/mL (≈ 527 µM), the “fold change (FC)” value [11] was 0.68 and the “fold change (FC)” value [12] was 0.81. For the same molecule, the “fold change (FC)” value [13] was 0.95, the “fold change (FC)” value [14] was 0.81 and the “fold change (FC)” value [15] was 0.54. For the same molecule, the “fold change (FC)” value [16] was 0.81, the “fold change (FC)” value [17] was 0 and the “fold change (FC)” value [18] was 0. The “fold change (FC)” value [19] was 0, the “fold change (FC)” value [20] was 0.67 and the “fold change (FC)” value [21] was 0.67. For the same molecule, the “fold change (FC)” value [22] was 1, the “fold change (FC)” value [23] was 3.23 and the “fold change (FC)” value [24] was 3.92. For the same molecule, the “fold change (FC)” value [25] was 3.46, the “fold change (FC)” value [26] was 3.69 and the “fold change (FC)” value [27] was 3. For the same molecule, the “fold change (FC)” value [28] was 3.92, the “fold change (FC)” value [29] was 1.67 and the “fold change (FC)” value [30] was 0.67. The “fold change (FC)” value [31] was 0.33, the “fold change (FC)” value [32] was 0.33 and the “fold change (FC)” value [33] was 1. For the same molecule, the “fold change (FC)” value [34] was 0.33, the IC50 [35] was 125 µg/mL (≈ 263 µM) and the IC50 [36] was > 500 µg/mL.
